Reference: ChEMBL document CHEMBL4699473, “Discovery of Bispecific Antagonists of Retinol Binding Protein 4 That Stabilize Transthyretin Tetramers: Scaffolding Hopping, Optimization, and Preclinical Pharmacological Evaluation as a Potential Therapy for Two Common Age-Related Comorbidities” (J Med Chem, 2020)
≈ marks a conversion by molar mass, not a printed value. Values belong to the compound of their own block, whether it stands above or below them. Calls of active or inactive are those of the source. The rule behind the calls is not given here.

Experiments:
[1] = biological target: T1, Retinol-binding protein 4 (Homo sapiens, UniProt P02753); experiment: Displacement of [3H]-all-trans-retinol from biotinylated human urine derived RBP4 measured after 16 hrs by scintillation proximity assay
[2] = biological target: T2, Transthyretin (Homo sapiens, UniProt P02766); experiment: Stabilization of human His-tagged TTR (Gly21 to Glu147) expressed in HEK293 cells assessed as reduction in acid-induced protein aggregation by measuring increase in TTR monomer level at 50 uM incubated for 72 hrs at pH 4 by Western blot; format: cell-based
Outline: (§1)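 Human TTR (2 μL of 167 μM) incubated in 50 mM sodium acetate pH 4.0, 100 mM KCl, with or without 50 μM compound (DMSO vehicle), 72 h at 37 °C. Neutralized with 500 mM sodium phosphate pH 8.0 plus CHAPS, cross-linked, then run on SDS-PAGE and anti-TTR Western blot. Pixel volumes of high-molecular-weight and monomer bands quantified. At least three independent experiments; one-way ANOVA with Holm–Sidak test.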

[3] = biological target: T2, Transthyretin; experiment: Stabilization of human His-tagged TTR (Gly21 to Glu147) expressed in HEK293 cells assessed as reduction in acid-induced protein aggregation by measuring reduction in high molecular aggregates at 50 uM incubated for 72 hrs at pH 4 by Western blot analysis relative to control; format: cell-based; outline: as §1
[4] = biological target: T2, Transthyretin; experiment: Displacement of FITC-diclofenac from human plasma derived TTR measured after overnight incubation by fluorescence polarization assay; format: cell-free
Outline: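 Incubated overnight at 4 °C, then fluorescence polarization read. Nonspecific binding defined with 500 μM unlabeled diclofenac.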

[5] = Kinetic solubility of the compound in pH 7.4 PBS buffer by UV/VIS-HPLC method; format: physicochemical; settings: read-out: Kinetic_solubility
Outline: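 Kinetic solubility measured in buffer at pH 7.4.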

[6] = Stability in Sprague-Dawley rat liver microsomes assessed as parent compound remaining measured after 30 mins; format: ADME, Microsome; settings: 0.5 h
Outline: (§2)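 Parent compound remaining after 30 min incubation with human, rat, mouse or cynomolgus monkey liver microsomes, expressed as %.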

[7] = Stability in CD-1 mouse liver microsomes assessed as parent compound remaining measured after 30 mins; format: ADME, Microsome; settings: 0.5 h; outline: as §2
[8] = Stability in cynomolgus monkey liver microsomes assessed as parent compound remaining measured after 30 mins; format: ADME, Macaca fascicularis, Microsome; settings: 0.5 h; outline: as §2
[9] = Stability in human liver microsomes assessed as parent compound remaining measured after 30 mins; format: ADME, Microsome; settings: 0.5 h; outline: as §2
[10] = biological target: CYP2C9 (Homo sapiens, UniProt P11712); experiment: Inhibition of recombinant human CYP2C9 expressed in insect cell microsomes at 10 uM using 7-methoxy-4-trifluoromethylcoumarin as substrate measured after 15 to 45 mins in presence of NADPH by fluorescence assay relative to control; format: ADME, Microsome; settings: probe 7-methoxy-4-trifluoromethylcoumarin, time 15-45 min
CYP2C9, sequence (P11712 whole entry): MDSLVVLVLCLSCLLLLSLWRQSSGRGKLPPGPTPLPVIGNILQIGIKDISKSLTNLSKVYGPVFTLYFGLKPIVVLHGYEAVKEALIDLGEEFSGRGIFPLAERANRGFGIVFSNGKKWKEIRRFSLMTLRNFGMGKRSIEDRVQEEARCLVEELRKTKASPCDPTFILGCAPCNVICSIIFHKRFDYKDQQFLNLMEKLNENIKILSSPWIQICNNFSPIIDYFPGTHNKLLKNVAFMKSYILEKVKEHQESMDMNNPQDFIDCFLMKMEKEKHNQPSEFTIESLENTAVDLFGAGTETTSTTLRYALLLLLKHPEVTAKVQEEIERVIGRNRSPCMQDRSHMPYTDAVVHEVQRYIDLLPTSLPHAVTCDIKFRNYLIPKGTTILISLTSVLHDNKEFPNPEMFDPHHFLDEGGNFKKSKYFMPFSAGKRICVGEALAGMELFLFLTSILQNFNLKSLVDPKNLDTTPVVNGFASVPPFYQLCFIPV

[11] = biological target: CYP2C19 (Homo sapiens, UniProt P33261); experiment: Inhibition of recombinant human CYP2C19 expressed in insect cell microsomes at 10 uM using fluorescence probe as substrate measured after 15 to 45 mins in presence of NADPH by fluorescence assay relative to control; format: ADME, Microsome; settings: time 15-45 min
CYP2C19, sequence (P33261 whole entry): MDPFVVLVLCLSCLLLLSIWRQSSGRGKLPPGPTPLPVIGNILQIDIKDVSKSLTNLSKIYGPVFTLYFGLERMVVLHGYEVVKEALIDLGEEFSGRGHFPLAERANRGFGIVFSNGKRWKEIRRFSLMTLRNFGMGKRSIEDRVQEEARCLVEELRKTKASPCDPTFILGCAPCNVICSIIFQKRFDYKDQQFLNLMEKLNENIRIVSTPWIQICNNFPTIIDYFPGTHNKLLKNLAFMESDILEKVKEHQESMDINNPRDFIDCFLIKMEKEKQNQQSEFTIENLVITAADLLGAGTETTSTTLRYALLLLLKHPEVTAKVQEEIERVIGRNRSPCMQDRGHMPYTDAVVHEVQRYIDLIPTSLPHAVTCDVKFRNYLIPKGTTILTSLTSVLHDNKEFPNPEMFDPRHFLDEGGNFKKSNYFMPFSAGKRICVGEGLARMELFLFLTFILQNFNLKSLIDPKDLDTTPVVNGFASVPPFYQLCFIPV

[12] = biological target: CYP2D6 (Homo sapiens, UniProt P10635); experiment: Inhibition of recombinant human CYP2D6 expressed in insect cell microsomes at 10 uM using fluorescence probe as substrate measured after 15 to 45 mins in presence of NADPH by fluorescence assay relative to control; format: ADME, Microsome; settings: time 15-45 min
CYP2D6, sequence (P10635 whole entry): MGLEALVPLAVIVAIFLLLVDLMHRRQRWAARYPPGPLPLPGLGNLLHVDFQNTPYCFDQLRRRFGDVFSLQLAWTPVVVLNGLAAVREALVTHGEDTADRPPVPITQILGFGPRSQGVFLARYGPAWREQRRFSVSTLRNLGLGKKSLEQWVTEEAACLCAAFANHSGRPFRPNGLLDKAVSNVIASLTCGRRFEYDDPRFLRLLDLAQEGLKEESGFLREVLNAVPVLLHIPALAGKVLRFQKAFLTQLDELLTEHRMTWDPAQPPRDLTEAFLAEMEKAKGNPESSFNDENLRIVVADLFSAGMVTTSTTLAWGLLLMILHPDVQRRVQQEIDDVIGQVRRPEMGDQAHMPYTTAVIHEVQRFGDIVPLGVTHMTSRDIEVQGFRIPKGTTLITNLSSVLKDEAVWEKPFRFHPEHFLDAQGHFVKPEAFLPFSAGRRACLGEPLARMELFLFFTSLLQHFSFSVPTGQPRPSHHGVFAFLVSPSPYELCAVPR

[13] = biological target: CYP3A4 (Homo sapiens, UniProt P08684); experiment: Inhibition of recombinant human CYP3A4 expressed in insect cell microsomes at 10 uM using fluorescence probe as substrate measured after 15 to 45 mins in presence of NADPH by fluorescence assay relative to control; format: ADME, Microsome; settings: time 15-45 min
CYP3A4, sequence (P08684 whole entry): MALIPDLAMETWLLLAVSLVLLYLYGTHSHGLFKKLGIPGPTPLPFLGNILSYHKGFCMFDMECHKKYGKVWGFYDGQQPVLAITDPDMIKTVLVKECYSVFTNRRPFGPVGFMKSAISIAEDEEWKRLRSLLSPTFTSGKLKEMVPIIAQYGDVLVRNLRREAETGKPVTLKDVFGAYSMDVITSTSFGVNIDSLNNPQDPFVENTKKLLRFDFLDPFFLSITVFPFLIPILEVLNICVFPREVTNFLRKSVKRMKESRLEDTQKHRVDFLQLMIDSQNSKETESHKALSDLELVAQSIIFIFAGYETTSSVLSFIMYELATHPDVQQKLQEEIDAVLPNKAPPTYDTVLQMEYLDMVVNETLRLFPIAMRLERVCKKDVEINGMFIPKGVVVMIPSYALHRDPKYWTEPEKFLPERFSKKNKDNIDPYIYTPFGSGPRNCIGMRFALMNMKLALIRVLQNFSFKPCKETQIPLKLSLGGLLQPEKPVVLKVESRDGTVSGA

[14] = Initial drug level in CD-1 mouse at 2 mg/kg, iv by LC-MS/MS analysis; format: ADME, organism-based; settings: in vivo
Outline: (§3)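 Drug-naive adult male CD-1 mice, three per group, given a single IV 2 mg/kg dose in 3% dimethylacetamide/45% PEG300/12% ethanol/40% sterile water. Blood compound concentrations followed over time. C0 is the observed concentration at time zero, half-life is from the terminal elimination phase, and Vss is at steady state. Reported as mean (SD).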

[15] = Apparent terminal phase half life in CD-1 mouse at 2 mg/kg, iv by LC-MS/MS analysis; format: ADME, organism-based; settings: in vivo; outline: as §3
[16] = Volume of distribution at steady state in CD-1 mouse at 2 mg/kg, iv by LC-MS/MS analysis; format: ADME, organism-based; settings: in vivo; outline: as §3
[17] = Cmax in CD-1 mouse at 5 mg/kg, po administered via gavage by LC-MS/MS analysis; format: ADME, organism-based; parameters: route oral, dose 5 mg/kg; settings: in vivo
Outline: (§4)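 Drug-naive adult male CD-1 mice, three per group, given a single oral 5 mg/kg dose in 2% Tween 80 in 0.9% saline. Compound levels measured in blood over time. Values are the mean (SD) of the PK parameters; %F is derived against the 2 mg/kg IV group.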

[18] = Tmax in CD-1 mouse at 5 mg/kg, po administered via gavage by LC-MS/MS analysis; format: ADME, organism-based; settings: in vivo; outline: as §4
[19] = Apparent terminal phase half life in CD-1 mouse at 5 mg/kg, po administered via gavage by LC-MS/MS analysis; format: ADME, organism-based; settings: in vivo; outline: as §4
[20] = AUC (infinity) in CD-1 mouse at 5 mg/kg, po administered via gavage by LC-MS/MS analysis; format: ADME, organism-based; parameters: route oral, time infinity, dose 5 mg/kg; settings: in vivo; outline: as §4
[21] = Oral bioavailability in CD-1 mouse at 5 mg/kg administered via gavage by LC-MS/MS analysis; format: ADME, organism-based; settings: in vivo; outline: as §4
[22] = In vivo antagonist activity at TTR-RBP4 complex in CD-1 mouse assessed as reduction in serum RBP4 level at 25 mg/kg, po administered via gavage measured after 6 hrs by ELISA relative to control; format: functional; parameters: scale not given: the % may be the effect or the level left
Outline: (§5)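 Male mice received a single oral dose of 25 mg/kg; serum RBP4 was followed over time, with the 6 h and 24 h points reported as % reduction. Three mice per group; values are mean ± SD.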

[23] = tested on: Mus musculus; experiment: Effect on serum TTR level in CD-1 mouse at 25 mg/kg, po administered via gavage; format: functional, organism-based
[24] = In vivo antagonist activity at TTR-RBP4 complex in CD-1 mouse assessed as reduction in serum RBP4 level at 25 mg/kg, po administered via gavage measured after 24 hrs by ELISA relative to control; format: functional; parameters: scale not given: the % may be the effect or the level left; outline: as §5
[25] = biological target: T1, Retinol-binding protein 4; experiment: Displacement of [3H]-all-trans-retinol from MBP-tagged RBP4 (unknown origin) expressed in Escherichia coli assessed as reduction in untagged Eu-labelled TTR-RBP4 interaction measured after overnight incubation by HTRF assay

Structure (SMILES): Cc1cc(C(=O)O)nc(N2CC(Oc3ccccc3C(F)(F)F)C2)n1
- IC50 [1]: > 3 µM

Structure (SMILES): CC1=C(/C=C/C(C)=C/C=C/C(C)=C/CO)C(C)(C)CCC1
- Activity [2]: Active

Structure (SMILES): O=C(O)c1ccc2nc(-c3cc(Cl)cc(Cl)c3)oc2c1
- fold change (FC) [3]: 3.6
- Activity [2]: Active

Structure (SMILES): Cc1cc(C(=O)O)nc(N2CCC(COc3cc(C(F)(F)F)cc(C(F)(F)F)c3)C2)n1 (racemic)
- IC50 [1]: 1.6 µM
- IC50 [4]: > 30 µM

Continued, in another order:

- IC50 [1]: > 3 µM
- IC50 [4]: > 30 µM
Structure (SMILES): COc1ccc(C(F)(F)F)c(OCC2CCN(c3nc(C)cc(C(=O)O)n3)C2)c1 (racemic)

- solubility kinetic [5]: 187 µM (≈ 71.5 µg/mL)
- Stabilty [6]: 93%
- Stabilty [7]: 95%
- Stabilty [8]: 103%
- Stabilty [9]: 105%
- inhibition at 10 µM [10]: 0%
- inhibition at 10 µM [11]: 8%
- inhibition at 10 µM [12]: 18.1%
- inhibition at 10 µM [13]: 2.2%
- C0 [14]: 9129 ng/mL
- beta t1/2 [15]: 8.6 h
- Vdss [16]: 0.518 L/kg
- Cmax [17]: 3030 ng/mL
- Tmax [18]: 0.83 h
- t1/2 [19]: 9.9 h
- AUC [20]: 52439 ng·h/mL
- F [21]: 52%
- fold change (FC) [3]: 4.7
- Activity [2]: Active
Structure (SMILES): Cc1cc(C(=O)O)nc(N2CCC(COc3ccccc3C(F)(F)F)C2)n1 (racemic)
- Activity [22]: 81%
- Activity [23]: inactive
- Activity [24]: 64%

- IC50 [1]: 0.18 µM
- IC50 [4]: 3.9 µM
Structure (SMILES): Cc1cc(C(=O)O)nc(N2CCC(COc3cccc(Cl)c3C(F)(F)F)C2)n1 (racemic)

- IC50 [1]: 0.24 µM
- IC50 [25]: 0.87 µM
- IC50 [4]: 3.9 µM
Structure (SMILES): Cc1cc(C(=O)O)nc(N2CCC(COc3ccc(F)cc3C(F)(F)F)C2)n1 (racemic)
